Experimental data collected from several papers.
Compare with care: the assays were run in different laboratories. Converted amounts (≈) assume the structure as drawn.

Cc1cccc2c(=O)n(-c3ccccc3)c(SCC(=O)NN=Cc3ccc(OS(C)(=O)=O)cc3)nc12
inhibition zone (Bacillus cereus; microbial growth, well diffusion; 20 µg/mL): 2 mm

CN(C)CCNC(=O)c1ccc(-c2nc3ccc4[nH]ncc4c3c3c2CCCC3)cc1
GI50 (BJ; cell growth or viability; 72 h): > 10 µM

O=C(O)c1ccc(NCc2ccc([N+](=O)[O-])cc2)cc1
IC50 (NCI-H69; cell growth or viability, resazurin; 72 h): > 100 µM

COc1ccc(N2N=C(C(C)=O)SC2=C(C#N)C(=O)c2ccc(Nc3cnccn3)cc2)cc1
MIC (Salmonella enterica; microbial growth, broth dilution; ATCC13076 TYPHIMURIUM): 50 µg/mL (≈ 106 µM)

O=C(O)c1cn(C2CC2)c2cc(N3CCNCC3)c(F)cc2c1=O
inhibition zone (Salmonella enterica; microbial growth, well diffusion; TYPHIMURIUM; 20 µg/mL): 4 mm

O=C(N[C@H](CO)[C@H](O)c1ccc([N+](=O)[O-])cc1)C(Cl)Cl
MIC (Salmonella enterica; microbial growth, broth dilution; ATCC13076 TYPHIMURIUM): 6.25 µg/mL (≈ 19.3 µM)

O=C(O)c1ccc(NCc2cc(Br)ccc2O)cc1
IC50 (NCI-H69; cell growth or viability, resazurin; 72 h): > 100 µM

CCCS(=O)(=O)Oc1ccc(C=NNC(=O)CSc2nc3c(C)cccc3c(=O)n2-c2ccccc2)cc1OC
MIC (Salmonella enterica; microbial growth, broth dilution; TYPHIMURIUM): 49 µg/mL (≈ 84.4 µM)

COc1cc(CNc2ccc(C(=O)O)cc2)cc(OC)c1O
IC50 (NCI-H69; cell growth or viability, resazurin; 72 h): > 100 µM

Cc1n[nH]c2ccc3nc(-c4ccc(C(=O)NCCN(C)C)cc4F)c4c(c3c12)CCCC4
GI50 (BJ; cell growth or viability; 72 h): 2.21 µM

O=C(O)c1ccc(NCc2cccc(O)c2O)cc1
IC50 (NCI-H69; cell growth or viability, resazurin; 72 h): 32.2 µM

CS(=O)(=O)Oc1ccc(C=NNC(=O)CSc2nc3ccc(Cl)cc3c(=O)n2-c2ccccc2)cc1
inhibition zone (Salmonella enterica; microbial growth, well diffusion; TYPHIMURIUM; 20 µg/mL): 2 mm

CCc1nc(C(N)=O)c(Nc2ccc(N3CCC(N4CCN(C)CC4)CC3)c(OC)c2)nc1NC1CCOCC1
GI50 (BJ; cell growth or viability; 72 h): > 10 µM

Cc1nc(Nc2ncc(C(=O)Nc3c(C)cccc3Cl)s2)cc(N2CC[C@H](O)C2)n1
inhibition (JVM-2; cell growth or viability, ATP luminescence; 10 µM, 72 h): 61%

Cc1n[nH]c2ccc3nc(-c4ccc(C(=O)NCCN(C)C)cc4)c4c(c3c12)CCCC4
GI50 (BJ; cell growth or viability; 72 h): 7.16 µM

CC(=O)C1=NN(c2ccc([N+](=O)[O-])cc2)C(=C(C#N)C(=O)c2ccc(Nc3cnccn3)cc2)S1
MIC (Salmonella enterica; microbial growth, broth dilution; ATCC13076 TYPHIMURIUM): 12.5 µg/mL (≈ 25.7 µM)

Cc1n[nH]c2ccc3nc(-c4ccc(C(=O)NCCN(C)C)cc4F)c4c(c3c12)CCCCC4
GI50 (BJ; cell growth or viability; 72 h): > 10 µM

CCS(=O)(=O)Oc1ccc(C=NNC(=O)CSc2nc3ccc(Cl)cc3c(=O)n2-c2ccccc2)cc1
MIC (Salmonella enterica; microbial growth, broth dilution; TYPHIMURIUM): 21 µg/mL

N=c1sc(C(=O)c2ccc(Nc3cnccn3)cc2)nn1-c1ccccc1
MIC (Salmonella enterica; microbial growth, broth dilution; ATCC13076 TYPHIMURIUM): 100 µg/mL (≈ 267 µM)
